This passage reports AC50 results from PubChem BioAssay AID449755 (Broad Institute, 2010).

Records with an inconclusive call do not appear. Active and inactive are the calls of the source.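 The calls were made as follows: active = compounds raising caspase signal whose fitted AC50 is at most ten times the top tested dose; inconclusive = flat fit with 30 to 70% activity, or failed fit; inactive = the rest.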

The subject of this assay is HMC 1-8 low-A1 cells, caspase-3/7 luminescence, 3 h. The experiment in a line: caspase induction, A1-low human cancer line – cell-based, HMC 1-8 low A1, caspase luminescence, counter-screen for A1 inhibitor project, dose response (AID 449755). In outline: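 Test system: low-A1 HMC 1-8 human cancer cell line; doses: compound delivered by pin transfer; timing: 3 h compound exposure, 37 °C/5% CO2, 1 h room-temperature detection; measured by: caspase-3/7 DEVD luminescence; evaluation: caspase activation as non-A1 counterscreen signal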
In the case of `Cc1cccc(C)c1NC(=O)C(Cl)C(=O)c1ccccc1` (configuration not stated), the AC50 was > 35 µM (inactive). Consider `COc1cc(NC(=O)c2cccc(C)c2)ccc1NC(=O)c1cc2ccccc2o1`, for which the AC50 was > 35 µM (inactive). To `c1ccc(-c2sc3ccccc3c2-c2ccc(OCCN3CCCC3)cc2)cc1` belongs > 35 µM (inactive); to `CCc1ccc(NC(=O)c2nc(S(=O)(=O)Cc3ccccc3)ncc2Cl)cc1`, > 35 µM (inactive); to `CC(C)Cn1c(O)c(/C=C2\C=NN=C2c2ccccc2)sc1=S`, > 35 µM (inactive). Regarding `COc1cc(-c2cc(-c3ccccc3)nc(SCC(=O)Nc3nccs3)c2C#N)cc(OC)c1OC`, the AC50 is > 35 µM (inactive).

Consider `CCOC(=O)c1ccc(-c2ccc(/C=N/NC(=O)CN(c3cccc(C)c3)S(C)(=O)=O)o2)cc1`, for which the AC50 is > 35 µM (inactive). For `CC1=NNC(=O)/C1=C\c1cn(-c2ccccc2)nc1-c1ccccc1`, the AC50 is > 35 µM (inactive). For `Cc1ccc(NC(=S)NC(NC(=O)Cc2cccc3ccccc23)C(Cl)(Cl)Cl)cc1` (configuration not stated), the AC50 was 27 µM. Consider `CCN(C(=O)CCN1C(=O)c2ccccc2S1(=O)=O)c1ccccc1`, for which the AC50 is > 35 µM (inactive). To `COc1ccc(-c2c(C#N)c(N)nc(Sc3ccc(Cl)cc3)c2C#N)cc1` belongs > 35 µM (inactive); to `CC(=O)Nc1sc(N/N=C\c2cccc(Cl)c2)nc1-c1cccs1`, > 35 µM (inactive). For `N#CC(C#N)=C1C=CC=CN1/C(=C\c1ccccc1Cl)C(=O)c1ccccc1`, the AC50 was 27.9 µM.

Turning to `Cc1ccc(C)c(S(=O)(=O)NCC(=O)Nc2sc3c(c2C(N)=O)CCC(C)C3)c1` (configuration not stated), the AC50 was > 35 µM (inactive). With `COC(=O)c1ccc2c(c1)C(C)(C)C(/C=C/c1ccccc1O)=[N+]2C`, the AC50 is 8.58 µM. Take `COc1ccc(-c2ccc3c(c2)S(=O)(=O)c2cccc(C(=O)NCCOc4ccccc4)c2C3=O)cc1OC`: the AC50 is > 35 µM (inactive). Regarding `CC1CC(C)CN(C(=O)c2ccc(-c3ccc([N+](=O)[O-])cc3)o2)C1` (configuration not stated), the AC50 is > 35 µM (inactive). Turning to `COc1ccc(-c2cc(=O)oc3c(C)c(OC(=O)c4cccs4)ccc23)cc1`, the AC50 is > 35 µM (inactive). In the case of `CCOC(=O)c1c(C)oc2c1c(CN1CCN(C(=O)OCC)CC1)c(O)c1ccccc12`, the AC50 is 26.3 µM.

On to `COc1ccc(Cn2c(SCc3ccc(C)cc3)nc3cc(OC)c(OC)cc3c2=N)cc1Cl`, for which the AC50 was 27.1 µM. With `Cc1ccc(NC(=O)CSc2nc3nc(C)c(Br)cc3[nH]2)cc1F`, the AC50 is > 35 µM (inactive). Turning to `COc1ccc(C[C@H]2NC[C@H](O)[C@H]2OC(C)=O)cc1`, the AC50 is 1.09 µM. In the case of `COc1cc2ncnc(NCc3ccc(F)cc3)c2cc1OC`, the AC50 was > 35 µM (inactive). On to `Cc1cc(C(=O)CCl)c(C)n1CCc1ccc(Cl)cc1`, for which the AC50 was > 35 µM (inactive). As to `O=C(Cn1c(C(F)(F)F)nc2ccccc21)N=Nc1c(O)[nH]c2ccc(Br)cc12`, the AC50 was 32.3 µM. Under `COc1cc(NC(=O)c2ccccc2)c(OC)cc1NC(=O)Cc1ccc(Br)cc1` stands > 35 µM (inactive); under `COc1ccc(C(=O)/C=C/C(=O)N(CC(=O)NC2CCCCC2)Cc2cccs2)c(O)c1`, 5.69 µM. Regarding `Cc1ccc(N(Cc2cc(=O)[nH]c3ccccc23)C(=O)CCl)cc1`, the AC50 is > 35 µM (inactive). To `Cc1nn(-c2ccccc2)c(Cl)c1CN(C(=O)CCl)c1ccc(Cl)cc1` belongs > 35 µM (inactive); to `Cc1nn(-c2ccccc2)c(C)c1/C=N/NC(=O)CSc1nc2ccccc2c(=O)n1-c1ccc(Br)cc1`, > 35 µM (inactive). Turning to `COc1ccc2c(c1)[nH]c1c(=O)n(/N=C/C3C(C)C=C(C)CC3C)c(=O)[nH]c12` (configuration not stated), the AC50 is > 35 µM (inactive). In the case of `O=C(Nc1ccc2oc(-c3ccccc3)nc2c1)c1ccccc1F`, the AC50 is > 35 µM (inactive). For `CSC[C@@H]1NC(=S)N(c2ccc(C)cc2)C1=O`, the AC50 is > 35 µM (inactive). Consider `Oc1[nH]c2ccc(Br)cc2c1N=NC(=S)Nc1ccc(F)cc1`, for which the AC50 was > 35 µM (inactive). To `CC(C)(C)c1ccc2c(c1)OC(C(=O)N/N=C\c1ccc[nH]1)CO2` (configuration not stated) belongs > 35 µM (inactive); to `CC(=O)OC(C)(C)/C=C/C(=O)[C@](C)(O)C1[C@H](O)C[C@@]2(C)C3CC=C4C(C[C@H](O)C(=O)C4(C)C)[C@]3(C)C(=O)C[C@]12C` (some centres not stated), > 35 µM (inactive); to `COc1cc(NC(=O)c2ccc(Cl)cc2Cl)ccc1-c1cc2ccccc2oc1=O`, > 35 µM (inactive).

For `CC(C)c1cccc(-c2ccc3c(c2)S(=O)(=O)c2cccc(C(=O)NC4CCCC4)c2C3=O)c1`, the AC50 was > 35 µM (inactive). Regarding `CCCCN1C(=O)/C(=C2/Sc3ccccc3N2C)S/C1=N\c1ncn[nH]1`, the AC50 was > 35 µM (inactive). To `COc1ccc(OC)c(NC(=O)c2cc(-c3cc(C)ccc3O)n[nH]2)c1` belongs > 35 µM (inactive).

On to `COc1ccccc1C(=O)Nc1ccnn1C1CCN(Cc2cn(C)c3ccccc23)CC1`, for which the AC50 is > 35 µM (inactive). For the compound `CCCc1ccc(OCc2ccc(C(=O)N/N=C/c3cccc([N+](=O)[O-])c3)o2)c(OC)c1`, the AC50 is 7.31 µM.
